According to PubChem BioAssay AID602422 (The Scripps Research Institute Molecular Screening Center, 2012):
“And” between values parts separate entries of the source, which are not always exact repeats. Equal values may be shown once. The source made the active and inactive calls.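 Rule for the calls: active = remaining nuclease activity at or below 52% of the solvent-only control at any tested dose; inactive = above 52% at every tested dose.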

Test system: ATP-dependent helicase/nuclease AddAB (Helicobacter pylori 26695)
Assay: remaining H. pylori AddAB nuclease activity – biochemical, radioactivity, purified enzyme, 100 µM, powder samples, late-stage follow-up (AID 602422)
Settings: [3H]-dsDNA TCA-soluble nuclease assay, at 100 µM, stronger effect = lower value
Summary of the method: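 Test system – purified AddAB · Medium – Tris-HCl pH 8.5, MgCl2, ATP · Compound dosing – nominal 100 µM, 5% DMSO · Schedule – 20 min reaction, 37 °C · Measured by – scintillation counting, TCA-soluble counts · Evaluation – percent nuclease activity versus DMSO control, minus enzyme-free background · Benchmarks – DMSO control, no-enzyme background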

Row | Structure (SMILES) | remaining nuclease activity
1 | CCn1cc(C(=O)O)c(=O)c2cnc(N3CCN(C(=S)NC(=O)c4ccccc4Cl)CC3)nc21 | 93% (inactive)
2 | CCn1cc(C(=O)O)c(=O)c2cnc(N3CCN(C(=S)Nc4ccc(Cl)cc4)CC3)nc21 | 19%
3 | CCn1cc(C(=O)O)c(=O)c2cnc(N3CCN(C(=S)Nc4ccccc4C)CC3)nc21 | 81% (inactive)
4 | CCn1cc(C(=O)O)c(=O)c2cnc(N3CCN(C(=S)Nc4ccccc4F)CC3)nc21 | 74% (inactive)
5 | CCn1cc(C(=O)O)c(=O)c2cnc(N3CCN(C(=S)Nc4ccccc4Cl)CC3)nc21 | 74% (inactive)
6 | CCn1cc(C(=O)O)c(=O)c2cnc(N3CCN(C(=S)NC(=O)c4cccnc4)CC3)nc21 | 101% (inactive)
7 | CCn1cc(C(=O)O)c(=O)c2cnc(N3CCN(C(=S)NC(=O)c4ccco4)CC3)nc21 | 89% (inactive)
8 | CCn1cc(C(=O)O)c(=O)c2cnc(N3CCN(C(=O)Nc4ccccc4)CC3)nc21 | 92% (inactive)
9 | CC1(C)Cc2c(sc(NC(=O)c3ccco3)c2C#N)CO1 | 69% (inactive)
10 | CCn1cc(C(=O)O)c(=O)c2cnc(N3CCN(C(=S)Nc4ccc5c(c4)OCCO5)CC3)nc21 | 62% (inactive)
11 | CCn1cc(C(=O)O)c(=O)c2cnc(N3CCN(C(=S)Nc4ccccc4OC)CC3)nc21 | 68% (inactive)
12 | CCn1cc(C(=O)O)c(=O)c2cnc(N3CCN(C(=S)Nc4ccc5c(c4)OCO5)CC3)nc21 | 46%
13 | CCn1cc(C(=O)O)c(=O)c2cnc(N3CCNCC3)nc21 | 103% (inactive)
14 | CCn1cc(C(=O)O)c(=O)c2cnc(N3CCN(C(=S)Nc4ccc(F)cc4)CC3)nc21 | 43%
15 | N#Cc1c(NC(=O)c2ccccc2)sc2c1CCC2 | 111% (inactive)
16 | Cc1sc(NC(=O)c2ccc(Br)o2)c(C#N)c1C | 40%
17 | CCn1cc(C(=O)O)c(=O)c2cnc(N3CCN(C(=S)Nc4ccccc4C(F)(F)F)CC3)nc21 | 90% (inactive)
18 | CCn1cc(C(=O)O)c(=O)c2cnc(N3CCN(C(=S)NC)CC3)nc21 | 101% (inactive)
19 | CCn1cc(C(=O)O)c(=O)c2cnc(N3CCN(C(=S)NCc4ccccc4)CC3)nc21 | 55% (inactive)
20 | CCn1cc(C(=O)O)c(=O)c2cnc(N3CCN(C(=S)NC(=O)c4cccc(C)c4)CC3)nc21 | 95% (inactive)
21 | CCn1cc(C(=O)O)c(=O)c2cc(F)c(N3CCN(C(=S)Nc4cccc(C(F)(F)F)c4)CC3)cc21 | 9%
22 | CCn1cc(C(=O)O)c(=O)c2cc(F)c(N3CCN(C(=S)Nc4ccccc4C(F)(F)F)CC3)cc21 | 51%
23 | C=CCNC(=S)N1CCN(c2ncc3c(=O)c(C(=O)O)cn(CC)c3n2)CC1 | 93% (inactive)
24 | CCn1cc(C(=O)O)c(=O)c2cnc(N3CCN(C(=S)Nc4cccc(C(F)(F)F)c4)CC3)nc21 | 8%
25 | CCn1cc(C(=O)O)c(=O)c2cnc(N3CCN(C(=S)NC(C)c4ccccc4)CC3)nc21 (stereo not drawn) | 13%
26 | CCn1cc(C(=O)O)c(=O)c2cnc(N3CCN(C(=S)Nc4ccccc4)CC3)nc21 | 83% (inactive)

More lines, now with the values ahead:

Row | remaining nuclease activity | Structure (SMILES)
27 | 65% (inactive) | N#Cc1c(NC(=O)c2cccc(F)c2)sc2c1CCCC2
28 | 42% | N#Cc1c(NC(=O)c2cc(-c3ccccc3)on2)sc2c1CCCC2
29 | 92% (inactive) | N#Cc1c(NC(=O)c2ccc([N+](=O)[O-])o2)sc2c1CCCC2
30 | 116% (inactive) | Nc1c(NC(=O)c2ccc([N+](=O)[O-])o2)sc2c1CCCC2
31 | 71% (inactive) | Cn1nccc1C(=O)Nc1sc2c(c1C#N)CCCC2
32 | 21% | CNC(=O)c1c(NC(=O)c2nc(SCc3ccccc3)ncc2Cl)sc2c1CCCC2
33 | 10% and 36% | N#Cc1c(NC(=O)c2cnccn2)sc2c1CCCC2
34 | 70% (inactive) | N#Cc1c(NC(=O)c2cnccn2)sc2c1CCCCCC2
35 | 98% (inactive) | Cc1ccc(C(=O)Nc2sc3c(c2C#N)CCC3)o1
36 | 55% (inactive) | N#Cc1c(NC(=O)c2ccccc2C(=O)O)sc2c1CCCC2
37 | 92% (inactive) | N#Cc1c(NC(=O)C2CC=CCC2C(=O)O)sc2c1CCC2 (stereo not drawn)
38 | 73% (inactive) | N#Cc1c(NC(=O)c2ccc(-c3ccccc3[N+](=O)[O-])o2)sc2c1CCCC2
39 | 92% (inactive) | CC1CCc2c(sc(NC(=O)c3cccs3)c2C#N)C1 (stereo not drawn)
40 | 31% | COC(=O)c1c(-c2ccccc2)csc1NC(=O)c1cnccn1
41 | 93% (inactive) | COC(=O)c1c(NC(=O)c2cnccn2)sc2c1CCCC2
42 | 87% (inactive) | NC(=O)c1c(NC(=O)c2cnccn2)sc2c1CCCC2
43 | 128% (inactive) | CC1CCc2c(sc(NC(=O)c3ccc([N+](=O)[O-])o3)c2N)C1 (stereo not drawn)
44 | 33% | Cc1sc(NC(=O)c2cnccn2)c(C(=O)OC(C)C)c1-c1ccccc1
45 | 72% (inactive) | Cc1ccc(C(=O)Nc2sc3c(c2C#N)CCCCC3)o1
46 | 41% | N#Cc1c(NC(=O)c2ccco2)sc2c1CCC2
47 | 100% (inactive) | CSc1ncc(Cl)c(C(=O)Nc2sc3c(c2C#N)CCC(C)C3)n1 (stereo not drawn)
48 | 6% | CCn1cc(C(=O)O)c(=O)c2cnc(N3CCN(C(=S)NC4CC5CCC4C5)CC3)nc21 (stereo not drawn)
49 | 88% (inactive) | COC(=O)c1c(-c2cccc(C)c2)csc1NC(=O)c1cnccn1
50 | 103% (inactive) | CCC(C)(C)C1CCc2c(sc(NC(=O)c3cnccn3)c2C#N)C1 (stereo not drawn)
51 | 91% (inactive) | CC1CCc2c(sc(NC(=O)c3cnccn3)c2C#N)C1 (stereo not drawn)
52 | 89% (inactive) | CC1CCc2c(sc(NC(=O)c3ccc([N+](=O)[O-])o3)c2C#N)C1 (stereo not drawn)
53 | 77% (inactive) | CSc1ncc(Cl)c(C(=O)Nc2sc3c(c2C(=O)NC2CCS(=O)(=O)C2)CCC(C)C3)n1 (stereo not drawn)
